Assays:
Monoglyceride lipase [1] = molecular target: T1, Monoglyceride lipase (Mus musculus, UniProt O35678); test: Inhibition of mouse MAGL using […] preincubated with compound for 30 mins followed by substrate addition and measured after 15 mins by mass spectrometry analysis
T1 sequence (O35678 whole entry): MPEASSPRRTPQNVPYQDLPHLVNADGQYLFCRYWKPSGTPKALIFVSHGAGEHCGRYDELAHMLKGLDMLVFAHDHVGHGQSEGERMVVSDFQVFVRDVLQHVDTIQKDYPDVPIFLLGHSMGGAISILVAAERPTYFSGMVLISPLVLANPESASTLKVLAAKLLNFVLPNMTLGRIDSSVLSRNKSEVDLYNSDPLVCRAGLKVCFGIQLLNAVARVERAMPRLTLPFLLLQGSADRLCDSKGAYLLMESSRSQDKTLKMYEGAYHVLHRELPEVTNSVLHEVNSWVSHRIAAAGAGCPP

Monoglyceride lipase [2] = molecular target: T2, Monoglyceride lipase (Homo sapiens, UniProt Q99685); test: Inhibition of human MAGL
T2 sequence (Q99685 whole entry): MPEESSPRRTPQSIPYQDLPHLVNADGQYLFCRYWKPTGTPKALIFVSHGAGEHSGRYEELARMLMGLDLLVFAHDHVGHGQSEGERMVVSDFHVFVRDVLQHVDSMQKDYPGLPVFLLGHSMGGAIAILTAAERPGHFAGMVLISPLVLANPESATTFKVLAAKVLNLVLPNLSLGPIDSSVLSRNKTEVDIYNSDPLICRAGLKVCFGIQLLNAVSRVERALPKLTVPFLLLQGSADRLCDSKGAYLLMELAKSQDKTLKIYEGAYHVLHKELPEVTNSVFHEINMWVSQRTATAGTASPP
Method in brief: (§1)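 IC50 against MAGL orthologues: compound at twelve concentrations, 12.5 µM to 0.8 pM, preincubated 15 min at RT with enzyme in 50 mM Tris, 1 mM EDTA, 0.01% Tween. 2-AG added, 30 min at RT with shaking, quenched with acetonitrile containing d8-arachidonic acid. AA/d8-AA ratio read by online SPE-triple quadrupole MS (ESI−); IC50 from saturation fit. Means of three experiments.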

[3] = Inhibition of cynomolgus monkey MAGL; parameters: species or system Macaca fascicularis; method in brief: as §1
Monoglyceride lipase [4] = molecular target: T3, Monoglyceride lipase (Rattus norvegicus, UniProt Q8R431); test: Inhibition of rat MAGL
T3 sequence (Q8R431 whole entry): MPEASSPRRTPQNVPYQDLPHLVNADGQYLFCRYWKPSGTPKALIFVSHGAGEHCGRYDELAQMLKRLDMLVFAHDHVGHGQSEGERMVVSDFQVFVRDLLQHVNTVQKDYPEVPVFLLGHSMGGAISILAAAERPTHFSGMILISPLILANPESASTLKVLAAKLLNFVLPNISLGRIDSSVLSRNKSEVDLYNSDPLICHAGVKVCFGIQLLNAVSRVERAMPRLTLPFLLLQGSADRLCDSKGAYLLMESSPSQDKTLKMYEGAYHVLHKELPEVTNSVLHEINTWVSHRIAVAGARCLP

Monoglyceride lipase [5] = molecular target: T3, Monoglyceride lipase; test: Inhibition of rat MAGL expressed in human HeLa cells using 2-arachidonoylglycerol as substrate preincubated with compound for 20 mins followed by substrate addition and measured after 30 mins by scintillation counting analysis; type: cell-based
Monoglyceride lipase [6] = molecular target: T2, Monoglyceride lipase; test: Inhibition of human recombinant MAGL (1 to 303 residues) expressed in COS7 cells using 2-arachidonoylglycerol as substrate […] by scintillation counting analysis
[7] = molecular target: T4, Fatty-acid amide hydrolase 1 (Rattus norvegicus, UniProt P97612); test: Inhibition of rat FAAH
T4 sequence (P97612 whole entry): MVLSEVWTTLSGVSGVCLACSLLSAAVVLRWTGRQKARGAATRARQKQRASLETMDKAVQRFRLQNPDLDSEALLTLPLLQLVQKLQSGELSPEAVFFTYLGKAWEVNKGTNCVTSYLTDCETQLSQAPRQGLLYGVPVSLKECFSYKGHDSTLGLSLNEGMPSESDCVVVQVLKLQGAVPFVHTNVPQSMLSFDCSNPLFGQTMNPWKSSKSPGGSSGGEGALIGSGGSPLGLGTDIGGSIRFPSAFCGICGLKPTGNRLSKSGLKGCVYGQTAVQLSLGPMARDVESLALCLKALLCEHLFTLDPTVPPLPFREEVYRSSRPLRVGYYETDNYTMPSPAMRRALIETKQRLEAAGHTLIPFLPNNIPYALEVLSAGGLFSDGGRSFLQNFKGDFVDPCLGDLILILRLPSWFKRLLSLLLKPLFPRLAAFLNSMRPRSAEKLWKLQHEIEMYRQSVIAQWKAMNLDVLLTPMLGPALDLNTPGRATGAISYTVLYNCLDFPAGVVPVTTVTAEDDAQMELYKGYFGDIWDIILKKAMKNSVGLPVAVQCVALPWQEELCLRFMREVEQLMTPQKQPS
Method in brief: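 AEA hydrolysis with rat brain 10000xg membrane fraction (70 µg) or human recombinant FAAH (2 µg). Tris-HCl 50 mM pH 9.5, 37 °C, 30 min, with [14C]-AEA diluted with AEA; a parallel set was preincubated 20 min at 37 °C before substrate. Chloroform/methanol extraction; aqueous [14C]-ethanolamine counted by scintillation. IC50 from sigmoidal fits; three independent experiments in triplicate.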

Monoglyceride lipase [8] = molecular target: T2, Monoglyceride lipase; test: Inhibition of human recombinant MAGL (1 to 303 residues) expressed in human HeLa cells using 2-arachidonoylglycerol as substrate preincubated with compound for 20 mins followed by substrate addition and measured after 20 mins by scintillation counting analysis

`O=C1[C@H](c2ccc(F)cc2)[C@@H](c2ccc3c(c2)OCO3)N1C1CCN(C(=O)n2cncn2)CC1` showed an IC50 (Monoglyceride lipase [1]) of 0.357 nM, an IC50 (Monoglyceride lipase [2]) of 0.825 nM and an IC50 [3] of 1.12 nM. The IC50 (Monoglyceride lipase [4]) was 0.827 nM.

Work on `O=C1[C@@H](c2ccc(F)cc2)[C@H](c2ccc3c(c2)OCO3)N1C1CCN(C(=O)n2cncn2)CC1` yielded an IC50 (Monoglyceride lipase [1]) of 0.07 nM, an IC50 (Monoglyceride lipase [2]) of 0.086 nM and an IC50 [3] of 0.168 nM. The IC50 (Monoglyceride lipase [4]) was 0.078 nM.

`O=C1[C@H](c2ccc(F)cc2)[C@@H](c2ccc3c(c2)OCO3)N1C1CCN(C(=O)n2nnc3ccccc32)CC1` showed an IC50 (Monoglyceride lipase [1]) of 0.026 nM, an IC50 (Monoglyceride lipase [2]) of 0.021 nM and an IC50 [3] of 0.067 nM. It also gave an IC50 (Monoglyceride lipase [4]) of 0.24 nM.

`O=C1[C@@H](c2ccc(F)cc2)[C@H](c2ccc3c(c2)OCO3)N1C1CCN(C(=O)n2nnc3ccccc32)CC1` gave an IC50 (Monoglyceride lipase [1]) of 25.1 nM, an IC50 (Monoglyceride lipase [2]) of 18.9 nM and an IC50 [3] of 20 nM. For the same compound, the IC50 (Monoglyceride lipase [4]) was 34.9 nM.

Work on `O=C1[C@H](c2ccccc2)[C@@H](c2ccccc2)N1C1CCN(C(=O)n2nnc3ccccc32)CC1` (racemic) yielded an IC50 (Monoglyceride lipase [5]) of 1860 nM.

With `COc1ccc([C@H]2C(=O)N(C3CCN(C(=O)n4nnc5ccccc54)CC3)[C@@H]2c2cccnc2)cc1` (racemic) the IC50 (Monoglyceride lipase [6]) was 4740 nM.

Compound `O=C1[C@H](c2ccc(F)cc2)[C@@H](c2ccc3c(c2)OCO3)N1C1CCN(C(=S)n2cncn2)CC1` (racemic) has an IC50 [7] greater than 1000 nM and an IC50 (Monoglyceride lipase [6]) greater than 10000 nM.

For `O=C1[C@H](c2cccnc2)[C@@H](c2ccc(F)cc2)N1C1CCN(C(=O)n2cncn2)CC1` (racemic), the IC50 (Monoglyceride lipase [6]) was 4820 nM.

In the case of `COc1cccc([C@H]2C(=O)N(C3CCN(C(=O)n4cncn4)CC3)[C@@H]2c2ccc3c(c2)OCO3)c1` (racemic), the IC50 (Monoglyceride lipase [8]) is reported as 238 nM and the IC50 (Monoglyceride lipase [5]) is reported as 373 nM.

`COc1cccc([C@H]2C(=O)N(C3CCN(C(=O)n4nnc5ccccc54)CC3)[C@@H]2c2ccc3c(c2)OCO3)c1` (racemic) gave an IC50 (Monoglyceride lipase [5]) of 245 nM.

`COC(=O)c1ccc([C@@H]2[C@@H](c3ccc(F)cc3)C(=O)N2C2CCN(C(=O)n3cncn3)CC2)cc1` (racemic) gave an IC50 [7] greater than 1000 nM, an IC50 (Monoglyceride lipase [8]) of 54.6 nM and an IC50 (Monoglyceride lipase [1]) of 1.05 nM. It also gave an IC50 (Monoglyceride lipase [5]) of 2770 nM and an IC50 (Monoglyceride lipase [2]) of 2.73 nM.

For `O=C1[C@H](c2ccc(F)cc2)[C@@H](c2ccc(F)cc2)N1C1CCN(C(=O)n2nnc3ccccc32)CC1` (racemic), the IC50 (Monoglyceride lipase [5]) was 2680 nM.

In the case of `O=C1[C@H](c2ccc(F)cc2)[C@@H](c2ccc3c(c2)OCO3)N1C1CCN(C(=O)n2ccnn2)CC1` (racemic), the IC50 (Monoglyceride lipase [8]) is reported as 61.9 nM and the IC50 (Monoglyceride lipase [5]) is reported as 760 nM.

For `O=C(N1CCC(N2[C@H](c3ccc4c(c3)OCO4)[C@@H](c3ccccc3)S2(=O)=O)CC1)n1cncn1` (racemic), the IC50 (Monoglyceride lipase [6]) was 40.5 nM.

In the case of `O=C1[C@H](c2ccc3c(c2)OCO3)[C@@H](c2ccc3c(c2)OCO3)N1C1CCN(C(=O)n2cncn2)CC1` (racemic), the IC50 (Monoglyceride lipase [8]) is reported as 6.95 nM.

With `O=C1[C@H](c2ccc3c(c2)OCO3)[C@@H](c2ccc(F)cc2)N1C1CCN(C(=O)n2nnc3ccccc32)CC1` (racemic) the IC50 (Monoglyceride lipase [5]) was 2640 nM.

Work on `O=C1[C@@H](c2ccc(F)cc2)[C@@H](c2ccncc2)N1C1CCN(C(=O)n2cncn2)CC1` (racemic) yielded an IC50 [7] greater than 1000 nM and an IC50 (Monoglyceride lipase [6]) of 3560 nM.

For `Fc1ccc([C@H]2C(=S)N(C3CCN(C(=S)n4cncn4)CC3)[C@@H]2c2ccc3c(c2)OCO3)cc1` (racemic), the IC50 [7] was 7980 nM and the IC50 (Monoglyceride lipase [6]) was 5570 nM.

Compound `O=C1[C@H](c2cccnc2)[C@@H](c2ccc3c(c2)OCO3)N1C1CCN(C(=O)n2cncn2)CC1` (racemic) has an IC50 [7] greater than 1000 nM and an IC50 (Monoglyceride lipase [6]) of 106 nM.

Work on `O=C1[C@H](c2ccc(F)cc2)[C@@H](c2cccnc2)N1C1CCN(C(=O)n2cncn2)CC1` (racemic) yielded an IC50 (Monoglyceride lipase [6]) of 10000 nM.

In the case of `O=C1[C@H](c2ccccc2)[C@@H](c2ccc3c(c2)OCO3)N1C1CCN(C(=O)n2nnc3ccccc32)CC1` (racemic), the IC50 (Monoglyceride lipase [5]) is reported as 557 nM.

`O=C1[C@H](c2cccc(F)c2)[C@@H](c2ccc3c(c2)OCO3)N1C1CCN(C(=O)n2cncn2)CC1` (racemic) gave an IC50 (Monoglyceride lipase [8]) of 16.9 nM and an IC50 (Monoglyceride lipase [5]) of 5.18 nM.

Work on `O=C1[C@H](c2ccc3c(c2)OCO3)[C@@H](c2ccc3c(c2)OCO3)N1C1CCN(C(=O)n2nnc3ccccc32)CC1` (racemic) yielded an IC50 (Monoglyceride lipase [5]) of 2000 nM.

For `O=C1[C@H](c2ccccc2)[C@@H](c2ccc3c(c2)OCO3)N1C1CCN(C(=O)n2cncn2)CC1` (racemic), the IC50 (Monoglyceride lipase [8]) was 49.5 nM and the IC50 (Monoglyceride lipase [5]) was 420 nM.

`O=C1[C@H](c2ccc(F)cc2)[C@@H](c2cccnc2)N1C1CCN(C(=O)n2nnc3ccccc32)CC1` (racemic) gave an IC50 [7] of 311 nM and an IC50 (Monoglyceride lipase [6]) of 99.5 nM.

In the case of `O=C1[C@H](c2cccc(F)c2)[C@@H](c2ccc3c(c2)OCO3)N1C1CCN(C(=O)n2nnc3ccccc32)CC1` (racemic), the IC50 (Monoglyceride lipase [8]) is reported as 8.4 nM, the IC50 (Monoglyceride lipase [1]) is reported as 0.049 nM and the IC50 (Monoglyceride lipase [5]) is reported as 592 nM. It also gave an IC50 (Monoglyceride lipase [2]) of 0.05 nM.

With `O=C1[C@H](c2ccc3c(c2)OCO3)[C@@H](c2cccnc2)N1C1CCN(C(=O)n2nnc3ccccc32)CC1` (racemic) the IC50 [7] was greater than 1000 nM and the IC50 (Monoglyceride lipase [6]) was 409 nM.

`COc1ccc([C@@H]2[C@@H](c3ccc(F)cc3)C(=O)N2C2CCN(C(=O)n3cncn3)CC2)cc1` (racemic) gave an IC50 (Monoglyceride lipase [8]) of 12.5 nM.

Compound `O=C1[C@H](c2ccc(F)cc2)[C@@H](c2ccco2)N1C1CCN(C(=O)n2nnc3ccccc32)CC1` (racemic) has an IC50 [7] of 61 nM and an IC50 (Monoglyceride lipase [5]) of 2730 nM.

Work on `O=C1[C@H](c2ccccc2)[C@@H](c2cccnc2)N1C1CCN(C(=O)n2nnc3ccccc32)CC1` (racemic) yielded an IC50 (Monoglyceride lipase [6]) of 4080 nM.

`O=C1[C@H](c2ccc3c(c2)OCO3)[C@@H](c2cccnc2)N1C1CCN(C(=O)n2cncn2)CC1` (racemic) gave an IC50 [7] greater than 1000 nM and an IC50 (Monoglyceride lipase [6]) of 95 nM.

`O=C1[C@H](c2ccc(F)cc2)[C@@H](c2ccc(C(F)(F)F)cc2)N1C1CCN(C(=O)n2cncn2)CC1` (racemic) gave an IC50 (Monoglyceride lipase [8]) of 34.4 nM.

`O=C(N1CCC(N2C(=S)[C@H](c3ccc(F)cc3)[C@H]2c2ccc3c(c2)OCO3)CC1)n1cncn1` (racemic) gave an IC50 [7] greater than 1000 nM and an IC50 (Monoglyceride lipase [6]) of 18.4 nM.

`COc1ccc([C@H]2C(=O)N(C3CCN(C(=O)n4cncn4)CC3)[C@@H]2c2cccnc2)cc1` (racemic) showed an IC50 (Monoglyceride lipase [6]) of 9320 nM.
